Test results as given in ChEMBL document CHEMBL3272038, “Synthesis and central nervous system depressant activity of some bicyclic amides” (J Med Chem, 1976).
Active and inactive are the calls of the source. The calls are words filed in the database; no cut-off is given here.

What was measured:
[1] = Acute toxicity in ip dosed Royal Hart Wistar rat; format: organism-based; settings: in vivo
Outline: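 Paired male Royal Hart Wistar rats (136–160 g) were housed in wire cages and dosed ip. LD50 was read 2 hr after administration, using four rats per substance, and estimated by probit analysis.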

[2] = organism: Mus musculus; test: Anticonvulsant activity in mouse assessed as protection against maximal electroshock-induced seizures; format: functional
Outline: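 Maximal electroshock seizure test in mice, run by an earlier published method. Compounds were given ip at ten animals per dose, and ED50 is expressed in mg/kg ip.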

[3] = organism: Mus musculus; test: Anticonvulsant activity in mouse assessed as protection against N-sulfamoylhexahydroazepine-induced convulsions; format: functional
Outline: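 N-sulfamoylhexahydroazepine convulsion test in mice, run by an earlier published method. Compounds were given ip at ten animals per dose, and ED50 is expressed in mg/kg ip.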

[4] = test system: Mus musculus; test: Central nervous depressant activity in ip dosed mouse assessed as induction of ataxia; format: functional; settings: Central nervous system
Outline: (§1)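 Behavioral scoring in mice used a modified Irwin observational method. Compounds were given ip at ten animals per dose. Ataxia and loss of righting reflex were recorded, and ED50 values are in mg/kg ip.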

[5] = test system: Mus musculus; test: Central nervous depressant activity in ip dosed mouse assessed as loss of righting reflex; format: functional; settings: Central nervous system; outline: as §1
[6] = test system: Mus musculus; test: Reinduction of anesthesia-induced loss of righting in dosed mouse administered compound following recovery from hexobarbital anesthesia; format: functional
Outline: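 Mice were anesthetized with hexobarbital (70 mg/kg iv). Compound was given ip immediately on recovery, and reinduction of loss of righting was timed from that point. The method was modified from earlier work, and RD50 is expressed in mg/kg ip.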

[7] = test system: Mus musculus; test: Anticonvulsant activity in mouse assessed as protection against maximal electroshock-induced seizures at 100 mg/kg, ip; format: functional, organism-based; design: dose 100 mg/kg
[8] = test system: Mus musculus; test: Anticonvulsant activity in mouse assessed as protection against N-sulfamoylhexahydroazepine-induced convulsions at 200 mg/kg, ip; format: functional, organism-based; design: dose 200 mg/kg
[9] = test system: Mus musculus; test: Anticonvulsant activity in mouse assessed as protection against maximal electroshock-induced seizures at 200 mg/kg, ip; format: functional, organism-based; design: dose 200 mg/kg
[10] = test system: Mus musculus; test: Anticonvulsant activity in mouse assessed as protection against N-sulfamoylhexahydroazepine-induced convulsions at 400 mg/kg, ip; format: functional, organism-based; design: dose 400 mg/kg

Compound | LD50 [1] [mg/kg] | ED50 [2] [mg/kg] | ED50 [3] [mg/kg] | ED50 [4] [mg/kg] | ED50 [5] [mg/kg] | RD50 [6] [mg/kg] | Activity [7] | Activity [8] | Activity [9] | Activity [10]
O=C(CCC(=O)c1cccs1)NCCCO | 475 | > 300 | > 300 | 300 | 300 | >300 |  |  |  | 
COc1ccc(C23CCC(=O)N2CCCO3)cc1 (stereo not drawn) |  | 93.8 | 138 | < 150 | < 150 | <150 |  |  |  | 
Cc1ccc(C23CCC(=O)N2CCCO3)c(C)c1 (stereo not drawn) | 600 | > 150 | < 150 | < 50 | 150 | <150 |  |  |  | 
CCC1(c2ccccc2)C(=O)N=C([O-])NC1=O.[Na+] (stereo not drawn) [PHENOBARBITAL SODIUM] | 225 | 15.4 | 8 | 62.5 | 83 | 65.6 |  |  |  | 
O=C(CCC(=O)c1ccc(Cl)c(Cl)c1)NCCCO | 500 | 450 | > 600 | 300 | 500 | >300 |  |  |  | 
O=C1CCCC2(c3ccccc3)OCCCN12 (stereo not drawn) | 500 | < 150 | 122 | < 50 | 150 | 75 |  |  |  | 
Cc1ccc(C(=O)CCC(=O)NCCCO)cc1 | 750 | > 300 | > 300 | 300 | 700 | <300 |  |  |  | 
O=C(CCC(=O)c1ccc(F)cc1)NCCCO | > 800 | > 400 | > 400 | 300 | 500 | >400 |  |  |  | 
O=C1CCC2(c3cccs3)OCCCN12 (stereo not drawn) | 467 | 112 | > 75 | > 75 | > 75 | 46.5 |  |  |  | 
COc1ccc(C(=O)CCC(=O)NCCCO)cc1 | 800 | > 600 | > 600 | 150 | 800 | <600 |  |  |  | 
O=C1CCC2(c3ccc(Cl)cc3)OCCCN12 (stereo not drawn) | 675 | 58 | 91.7 | 75 | 81.2 | >100 |  |  |  | 
Cc1ccc(C23CCC(=O)N2CCCO3)cc1 (stereo not drawn) | 675 |  |  | < 50 | 160 | >100 | inactive | inactive |  | 
Cc1ccc(C(=O)CCC(=O)NCCCO)c(C)c1 | 633 | > 150 | > 150 | 150 | 150 | <150 |  |  |  | 
O=C(CCC(=O)c1ccc(Cl)cc1)NCCCO | 633 | > 300 | > 300 | 300 | 325 | <300 |  |  |  | 
O=C1CCC2(c3ccccc3)OCCN12 (stereo not drawn) | 300 |  |  | < 50 | 150 | 37.5 |  | inactive | inactive | 
O=C1CCC2(c3ccccc3)OCCCN12 (stereo not drawn) | 500 | 92 | 169 | 37.5 | 150 | 34 |  |  |  | 
O=C1CCCC2(c3ccccc3)OCCN12 (stereo not drawn) |  | 158 | 150 | < 150 | > 150 | 69 |  |  |  | 
O=C1CCC2(c3ccc(Cl)c(Cl)c3)OCCCN12 (stereo not drawn) | 550 | 112 | < 75 | < 150 | < 150 | >150 |  |  |  | 
CCC1(c2ccccc2)CCC(=O)NC1=O (stereo not drawn) [GLUTETHIMIDE] | 350 | 24.7 |  | 100 | 229 | 112.5 |  |  |  | inactive
O=C1CCC2(c3ccc(F)cc3)OCCCN12 (stereo not drawn) | 600 | 68.7 | 50 | 75 | 100 | 66 |  |  |  | 
